# EP2 antag: human EP2 receptor antagonists, primary screen, TR-FRET cAMP, C6 glioma cells; Prostaglandin E2 receptor EP2 subtype (Homo sapiens), P43116; C6 glioma cells expressing human EP2; cells stimulated with saturating PGE2; inhibition, % at 25 µM; 0.52% of 260,000 active; AID 1422, 2008;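 active means percent inhibition above 40 after rounding to a whole number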;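 further: rat C6 glioma host cells with rolipram phosphodiesterase inhibitor present; the protocol text gives 20 µM as final concentration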
# PHOSPHO1 inh: PubChem AID 1565; recombinant PHOSPHO1, absorbance phosphatase assay; 1.1% of 290,000 active; Phosphoethanolamine/phosphocholine phosphatase (Homo sapiens), Q8TCT1; inhibition, % at 13.3 µM; in the data active means inhibition above about 60%
# HKDC1 inh: HKDC1 hexokinase inhibitors, primary screen, biochemical, fluorescence, uHTS; Q2TB90; AID 493160, 2011; inhibition, % at 20 µM; recombinant HKDC1, G6PDH/diaphorase resazurin coupled fluorescence; 0.16% of 340,000 active;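 active means inhibition above about 35% when tested at 20 µM, limit read from the data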;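 further: plate controls were DMSO wells with enzyme for no effect and DMSO wells lacking enzyme for full effect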
# Target sequence (Q2TB90 whole entry, looked up): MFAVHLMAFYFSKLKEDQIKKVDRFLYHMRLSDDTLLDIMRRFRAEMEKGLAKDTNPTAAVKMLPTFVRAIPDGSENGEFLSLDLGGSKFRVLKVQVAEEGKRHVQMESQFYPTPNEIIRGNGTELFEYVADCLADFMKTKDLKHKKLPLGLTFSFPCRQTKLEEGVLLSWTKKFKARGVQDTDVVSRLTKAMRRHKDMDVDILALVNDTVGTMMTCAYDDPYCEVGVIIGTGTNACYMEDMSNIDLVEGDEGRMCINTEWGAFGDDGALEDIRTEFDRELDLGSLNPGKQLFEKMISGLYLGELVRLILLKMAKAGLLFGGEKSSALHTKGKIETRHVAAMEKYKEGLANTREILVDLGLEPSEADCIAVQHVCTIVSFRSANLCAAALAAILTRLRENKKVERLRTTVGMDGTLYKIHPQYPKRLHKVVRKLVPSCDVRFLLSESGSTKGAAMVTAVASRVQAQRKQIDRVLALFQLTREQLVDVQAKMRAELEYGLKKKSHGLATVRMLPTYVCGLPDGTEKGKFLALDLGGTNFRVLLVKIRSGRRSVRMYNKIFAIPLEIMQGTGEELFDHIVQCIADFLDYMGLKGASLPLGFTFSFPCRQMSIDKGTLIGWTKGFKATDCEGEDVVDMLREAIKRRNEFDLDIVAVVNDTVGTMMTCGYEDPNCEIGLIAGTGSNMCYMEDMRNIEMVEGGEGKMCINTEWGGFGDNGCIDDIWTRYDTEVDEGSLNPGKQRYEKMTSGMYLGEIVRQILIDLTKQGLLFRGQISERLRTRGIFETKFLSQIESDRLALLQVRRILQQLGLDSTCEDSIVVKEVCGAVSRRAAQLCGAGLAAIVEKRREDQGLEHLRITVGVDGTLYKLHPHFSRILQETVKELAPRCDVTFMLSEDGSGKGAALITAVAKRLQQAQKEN
#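 Test system: HK5 enzyme. Quantity: 5 µg/mL HK5 final. Reagent: glucose and ATP substrates. Schedule: 90 min reaction incubation at room temperature, dark. Technique: resazurin-to-resorufin fluorescence via G6PDH and diaphorase coupling, 525/613 nm. Control set: DMSO wells with and without enzyme mix.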
# TbHK1 inh: Trypanosoma brucei hexokinase 1 inhibitors, primary screen, biochemical, G6PDH-coupled NADH absorbance, MLSCN library. hexokinase 1 [Trypanosoma brucei]. recombinant TbHK1, G6PDH-coupled NADH A340. inhibition, % at 10 µM. 0.11% of 220,000 active. AID 1430, 2008;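 active means inhibition of 50% or more in the single-dose primary screen; inactive means inhibition below 50%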
# PfGluPho inh: PfG6PD enzyme inhibitors, primary screen, biochemical, fluorescence intensity, uHTS; AID 504690, 2011; PfGluPho enzyme, NADPH resazurin-diaphorase fluorescence; 0.78% of 350,000 active; glucose-6-phosphate dehydrogenase-6-phosphogluconolactonase (Plasmodium falciparum 3D7); inhibition, % at 20 µM;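 active means inhibition reaching at least a set limit at 20 µM in the primary screen, cut at about 59% in these data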;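 further: 0% = DMSO wells with substrate and 100% = DMSO wells lacking glucose-6-phosphate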
# EP2 mod: EP2 receptor modulators, cAMP readout, primary screen, cell-based, HTRF cAMP, PGE2 stimulation; Prostaglandin E2 receptor EP2 subtype (Homo sapiens), P43116; EP2-expressing cells, cAMP HTRF FRET, PGE2 co-stimulation; induction, % at 25 µM; 0.83% of 260,000 active; AID 940, 2007;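 active means compounds whose cAMP rise, as percent of the full-agonist control response, exceeds 60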;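 further: rat C6 glioma line stably carrying human EP2 under a CMV promoter; the protocol text gives 20 µM as final concentration; 100% = response of wells given 1 µM PGE2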
# HKDC1 act conf: HKDC1 hexokinase activators, confirmation, biochemical, single concentration; shares compounds with HKDC1 inh; recombinant HKDC1, G6PDH/diaphorase resazurin fluorescence; active compounds read low; AID 504708, 2011; inhibition, % at 20 µM; 14% of 740 active;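 active means inhibition at or below a set negative limit, negative inhibition meaning the enzyme was activated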
# * = called active by the depositor; x = not tested or not shown. In the library only some 2.5% were active in any assay of this set; here they are far more common.
SMILES,EP2 antag,PHOSPHO1 inh,HKDC1 inh,TbHK1 inh,PfGluPho inh,EP2 mod,HKDC1 act conf
COc1ccc(OC)c(C(=O)CSc2nnc(-c3cccs3)n2C)c1,0,-31,-8,-4,-7,6,x
CC(=NNC(=S)N1CC2CCC(CC2)C1)c1cnccn1,x,x,-47,x,33,x,-31
C=CCN(C(=O)CNC(=O)c1cccs1)C(C(=O)NC1CCCC1)c1ccccc1 (stereo not given),7,x,x,x,x,-18,x
C=CCNC(=O)c1cc2c(=O)n3cc(C)ccc3nc2n(CCOC)c1=N,3,x,x,x,x,-20,x
CC(=O)C1=C(C)NC(SCC(=O)Nc2nccs2)=C(C#N)C1c1ccccc1Cl (stereo not given),13,-14,-6,9,-5,-23,x
COc1ccc(N2CCN(C(=S)NCCc3ccccc3)CC2)cc1,16,x,-3,-2,-1,x,x
C(=C\c1ccccc1)/CN1CCN(C(c2ccccc2)c2ccccc2)CC1,16,-9,1,-2,15,25,x
Cc1cccn2cc(-c3c[nH]c4ccccc34)nc12,14,-10,-4,-6,49,-46,x
O=C1C(Cl)=C(N2CCN(c3ccccn3)CC2)C(=O)c2ccccc21,7,x,x,x,x,-80,x
Cc1onc(C(=O)Nc2ccc(OC(F)(F)F)cc2)c1[N+](=O)[O-],x,42,79*,x,12,x,-15
Cc1[nH]n(-c2ccccc2)c(=O)c1/C=N/Nc1nncc(-c2ccccc2)n1,12,67*,-47,-20,-30,12,-61*
CC(C)c1nc2oc3c(=O)[nH]cnc3c2c2c1COC(C)(C)C2,8,12,36*,-4,32,18,48
C[C@H](CO)N1C[C@H](C)[C@@H](CN(C)C(=O)Nc2ccc(C(F)(F)F)cc2)Oc2c(NC(=O)Nc3ccccc3)cccc2C1=O,x,x,-1,x,22,x,x
COc1ccc2[nH]c(CN3CCC4(CC3)NC(=O)c3ccccc3O4)c(C)c2c1,13,x,x,x,x,-103,x
CCC(c1ccccc1)C(CC)c1cc(O)c(O)c(O)c1 (stereo not given),x,x,42*,x,38,x,36
Cc1cccc(-n2c3nc(=O)[nH]c(=O)c-3cc3cc([N+](=O)[O-])ccc32)c1,13,12,42*,-11,31,24,47
Cc1nn(CC(=O)NC2CC3(CCCC3)Oc3ccccc32)c(=O)c2ccccc12 (stereo not given),5,x,x,x,x,-60,x
NC(=S)N=Nc1c(O)cc(O)c2[nH]c(=O)ccc12,x,x,35*,x,93*,x,27
O=c1cc(O)c2sc(Nc3ccc(Cl)c(F)c3)nc2[nH]1,6,-44,39*,-21,30,6,-8
S=C1Cc2ccccc2N1,6,-2,-303,-6,67*,-63,-192*
COc1ccc(C2=NN(CC(=O)NC(C)(C)C)C(=O)c3cc4ccccc4n3C2)cc1,x,x,x,x,x,-19,x
Oc1ccc2ccccc2c1C=NC1CCCCC1,6,11,35*,-5,24,-43,-8
Cc1ccsc1-c1n[nH]c(=S)n1CC(C)C,10,7,-6,-2,47,5,x
O=C(NC1CCS(=O)(=O)C1)/C(=C\c1ccccc1)NC(=O)c1ccccc1 (stereo not given),6,4,3,2,13,3,x
O=[N+]([O-])c1ccc(NN=Cc2ccc(O)cc2O)nc1,x,x,37*,x,4,x,51
SMILES,EP2 antag,PHOSPHO1 inh,HKDC1 inh,TbHK1 inh,PfGluPho inh,EP2 mod,HKDC1 act conf
O=C(O)c1ccc(-c2ccc(/C=c3/sc4nc5ccccc5n4c3=O)o2)cc1Cl,x,31,45*,x,30,x,-17
C[C@@H](Cn1nnn(-c2ccccc2)c1=O)NC(=O)c1cnccn1,8,x,x,x,x,-21,x
CCCn1nc(Oc2nc(NCC)cc(OC)n2)ccc1=O,12,x,x,x,x,18,x
Cn1c2ccccc2c2nnc(SCC(=O)Nc3ccccc3F)nc21,x,34,10,x,-17,x,x
COc1ccccc1/C=C\C(=O)NCC(=O)N/N=C/c1ccc(O)cc1O,12,28,-41,-33,-30,-34,-32
c1ccc2[nH]c(CSc3nnc(-c4ccncc4)o3)nc2c1,12,15,-6,3,40,5,x
Cc1nc2c(c(=O)c3ccccc3n2C)c(=O)n1-c1ccc(F)cc1,4,-2,51*,-19,41,7,53
Oc1cc(CNC2CCCCC2)c(O)cc1CNC1CCCCC1,x,x,34,x,81*,x,32
C#CCOc1ccc(C2C(C#N)=C(N)OC3=C2C(=O)CCC3)cc1Cl (stereo not given),8,x,x,x,x,-13,x
O=C(CCl)N1CCN2C(=O)c3ccccc3C12c1ccc(Cl)cc1 (stereo not given),9,-22,32,1,17,6,8
CCCOc1ccc(/C=N/NC(=S)Nc2ccccc2[N+](=O)[O-])c(O)c1,5,-24,-48,-22,1,-9,-48*
COc1ccc(-c2cn3ccccc3n2)cc1OC,12,-1,-2,-12,5,24,x
Cc1cc(C)nc(Nc2ccc(S(N)(=O)=O)cc2)n1,9,x,x,x,x,-26,x
O=C(N1CCC(O)(c2ccccn2)CC1)C1(c2ccc(Cl)cc2)CC1,x,x,x,x,x,22,x
Cc1ccc2cc(CCNC(=O)c3ccc(S(=O)(=O)N4CCCCC4)cc3)c(=O)[nH]c2c1,3,34,40*,-6,45,-17,40
Cc1cc2cc(CCNC(=O)c3ccc(S(=O)(=O)N4CCOCC4)cc3)c(=O)[nH]c2cc1C,16,38,41*,-10,32,-4,45
O=C(CSc1nnc(CCCN2C(=O)c3cccc4cccc(c34)C2=O)n1-c1ccccc1)N1CCN(CCO)CC1,5,-6,42*,-22,4,12,48
O=C(c1ccccc1F)N1CCC(Cn2nc(-c3ccco3)ccc2=O)CC1,x,x,x,x,x,-35,x
CCC(C)(C)NC(=O)C1CCC(CNS(=O)(=O)c2cccc3nsnc23)CC1 (stereo not given),x,32,51*,x,-1,x,-12
O=C(O)c1ccc(NC2=C(Cl)C(=O)c3ccccc3C2=O)cc1,26,58,-131,-6,-89,-26,-94*
COc1cc(/C=C2\SC(=Nc3ccc(Cl)c(C(=O)O)c3)NC2=O)c(Br)c(Br)c1O,x,4,40*,x,4,x,12
